Active and inactive are the calls of the source. The calls are words filed in the database; no cut-off is given here.
Experiments:
[1] = In vivo antagonist activity at dopamine receptor in pigeon assessed as inhibition of apomorphine-induced pecking behavior administered intramuscularly for 15 mins prior to apomorphine-challenge measured after 1 hr; assay type: functional; settings: Columbidae, im
Summary of the method: (§1)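 Pigeons were pretreated im with compound 15 min before im apomorphine hydrochloride (1.6 μmol/kg), and pecking frequency was quantified. Five pigeons per dose, three antagonist doses spaced at 0.3 log intervals.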

[2] = tested on: Canis familiaris; assay: In vivo antagonist activity at dopamine receptor in sc dosed mongrel dog assessed as inhibition of apomorphine-induced emesis pretreated for 15 mins followed by apomorphine-challenge measured after 1 hr; assay type: functional; settings: Canis lupus familiaris
Summary of the method: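 Dogs were given compound sc 15 min before sc apomorphine hydrochloride (100 μg/kg). Emesis frequency over 1 h was compared with the apomorphine control value in the same dogs.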

[3] = tested on: Canis familiaris; assay: Toxicity in sc dosed mongrel dog assessed as behavioral changes; assay type: organism-based, Canis lupus familiaris; settings: in vivo
[4] = tested on: Felis catus; assay: Effect on 2 Hz stimulation of right cardioaccelerator nerve-induced positive chronotropic response in iv dosed cat assessed as concentration required for 50% potentiation of change in heart rate; assay type: functional
[5] = tested on: Mus musculus; assay: Hypothermic activity in mouse assessed as decrease in rectal temperature at 10 mg/kg, sc measured every 15 mins; assay type: functional; settings: route subcutaneous
[6] = tested on: Felis catus; assay: Effect on 2 Hz stimulation of right cardioaccelerator nerve-induced positive chronotropic response in cat assessed as potentiation of change in heart rate up to 3.3 umol/kg, iv; assay type: functional, organism-based
[7] = tested on: Canis familiaris; assay: In vivo agonist activity at dopamine receptor in mongrel dog assessed as induction of emesis up to 5 mg/kg, sc after 1 hr; assay type: functional, organism-based; parameters: dose 5 mg/kg; settings: Canis lupus familiaris
Summary of the method: (§2)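 Mongrel dogs, five per dose, with doses spaced at 0.3 log intervals and given sc. Emetic episodes were counted for 1 h after dosing. Apomorphine hydrochloride served as reference standard.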

[8] = species: Felis catus; assay: Effect on 2 Hz transmural stimulation of right atrium-induced positive chronotropic response in cat assessed as concentration required for 50% potentiation of change in heart rate; assay type: functional, Cardiac atrium
Summary of the method: (§3)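 Isolated cat right atria in Feigan's solution under transmural field stimulation: 2 Hz, 5 ms pulses, maximal voltage, 10 s trains every 5 min, activating adrenergic terminals. After control heart-rate increases were established, compound was added to the bath and its effect was read 5 min later. Estimated ID50 or 50%-potentiation concentration in μM.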

[9] = In vivo antagonist activity at dopamine receptor in pigeon assessed as inhibition of apomorphine-induced pecking behavior administered intramuscularly for 15 mins prior to apomorphine-challenge measured after 1 hr relative to control; assay type: functional, Columbidae; summary of the method: as §1
[10] = tested on: Felis catus; assay: Effect on 2 Hz stimulation of right cardioaccelerator nerve-induced positive chronotropic response in cat assessed as potentiation of change in heart rate up to 3.5 umol/kg, iv; assay type: functional, organism-based
[11] = tested on: Felis catus; assay: Effect on 2 Hz stimulation of right cardioaccelerator nerve-induced positive chronotropic response in iv dosed cat assessed as inhibition of change in heart rate in presence of haloperidol; assay type: functional, organism-based
Summary of the method: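 Cat right cardioaccelerator nerve preparation with 2 Hz stimulation and heart-rate response recorded. Haloperidol (100 μg/kg) was given iv before the iv test compound, then inhibition of the nerve-evoked heart-rate increase was assessed.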

[12] = species: Felis catus; assay: Effect on 2 Hz transmural stimulation of right atrium-induced positive chronotropic response in cat assessed as inhibition of change in heart rate; assay type: functional, Cardiac atrium; summary of the method: as §3
[13] = tested on: Felis catus; assay: Effect on 2 Hz stimulation of right cardioaccelerator nerve-induced positive chronotropic response in iv dosed cat assessed as concentration required for 50% inhibition of change in heart rate; assay type: functional
[14] = tested on: Canis familiaris; assay: In vivo agonist activity at dopamine receptor in sc dosed mongrel dog assessed as induction of emesis after 1 hr relative to apomorphine; assay type: functional, Canis lupus familiaris; summary of the method: as §2
[15] = tested on: Columbidae; assay: In vivo agonist activity at dopamine receptor in pigeon assessed as induction of pecking behavior administered intramuscularly after 1 hr; assay type: functional, organism-based
Summary of the method: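 Pigeons were given compound intramuscularly, and pecking frequency was recorded for 1 h afterwards. Apomorphine hydrochloride served as reference standard.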

Br.CN1CCC[C@@H]2c3ccc(O)cc3CC[C@@H]21
ED50 [1]: 16.5 µmol/kg
ED50 [2]: 10 µmol/kg
Activity [3]: Non-toxic
Activity [4]: <=3.3 umol/Kg
T [5]: 2.3 °C
Activity [6]: inactive
Activity [7]: inactive
Activity [8]: 3.9 µM
fold change (FC) [9]: 0.1

COc1ccc2c(c1OC)CC[C@H]1[C@@H]2CCCN1C (relative stereo)
ED50 [1]: 1.7 µmol/kg
Activity [3]: Non-toxic
Activity [7]: inactive
fold change (FC) [9]: 1

COc1ccc2c(c1OC)CC[C@H]1[C@H]2CCCN1C (relative stereo)
ED50 [1]: 15.1 µmol/kg
Activity [3]: Non-toxic
Activity [7]: inactive
fold change (FC) [9]: 0.11

CN1CCC[C@@H]2c3ccccc3CC[C@@H]21 (relative stereo)
ED50 [1]: 2.7 µmol/kg
Activity [10]: inactive
ED50 [2]: 8.8 µmol/kg
Activity [3]: Non-toxic
Activity [4]: <=3.5 umol/Kg
T [5]: 1.6 °C
Activity [7]: inactive
Activity [8]: 1.6 µM
fold change (FC) [9]: 0.61

CN1CCC[C@H]2c3ccccc3CC[C@@H]21 (relative stereo)
ED50 [1]: 2.2 µmol/kg
Activity [10]: inactive
ED50 [2]: 4.1 µmol/kg
Activity [3]: Non-toxic
Activity [4]: <=3.5 umol/Kg
T [5]: 2.6 °C
Activity [7]: inactive
Activity [8]: 7.8 µM
fold change (FC) [9]: 0.74

Br.CN1CCC[C@@H]2c3cccc(O)c3CC[C@@H]21 (relative stereo)
ED50 [1]: 3.8 µmol/kg
ED50 [2]: 6 µmol/kg
Activity [3]: Non-toxic
Activity [4]: >3.3 µmol/kg
T [5]: 0 °C
Activity [7]: inactive
fold change (FC) [9]: 0.44

Br.CN1CCC[C@H]2c3cccc(O)c3CC[C@@H]21 (relative stereo)
ED50 [1]: 2.2 µmol/kg
inhibition [11]: inactive
Activity [3]: Non-toxic
T [5]: 1.4 °C
ID50 [12]: 1 ×10⁻¹ microM
fold change (FC) [9]: 0.76
Activity [13]: >2.1 µmol/kg
fold change (FC) [14]: 0.03

Br.CN1CCC[C@H]2c3ccc(O)cc3CC[C@@H]21 (relative stereo)
ED50 [1]: 9 µmol/kg
ED50 [2]: 4.3 µmol/kg
Activity [3]: Non-toxic
Activity [4]: <=3.3 umol/Kg
T [5]: 2.4 °C
Activity [6]: inactive
Activity [7]: inactive
Activity [8]: 12.7 µM
fold change (FC) [9]: 0.18

Br.CN1CCC[C@@H]2c3ccc(O)c(O)c3CC[C@@H]21 (relative stereo)
ED50 [1]: 8.3 µmol/kg
inhibition [11]: inactive
T [5]: 1.6 °C
ID50 [12]: 4.7 ×10⁻² microM
fold change (FC) [9]: 0.2
Activity [13]: 0.59 µmol/kg
fold change (FC) [14]: 0.02

Br.CN1CCC[C@H]2c3ccc(O)c(O)c3CC[C@@H]21 (relative stereo)
inhibition [11]: inactive
T [5]: 4.4 °C
ID50 [12]: 3.2 ×10⁻³ microM
Activity [13]: 0.0052 µmol/kg
fold change (FC) [14]: 6.1

CN1CCc2cccc3c2[C@H]1Cc1ccc(O)c(O)c1-3.CN1CCc2cccc3c2[C@H]1Cc1ccc(O)c(O)c1-3.Cl.Cl.O [APOMORPHINE HYDROCHLORIDE]
Activity [3]: Non-toxic
T [5]: 3.6 °C
Activity [15]: Active

— ChEMBL document CHEMBL3272132, “Centrally acting emetics. 10. Rigid dopamine congeners derived from octahydrobenzo[f]quinoline” (J Med Chem, 1976)
